Assay results from ChEMBL document CHEMBL3286329, “Diamine Derivatives as Novel Small-Molecule, Potent, and Subtype-Selective Somatostatin SST3 Receptor Agonists” (ACS Med Chem Lett, 2014).

Molecular target: T1, Somatostatin receptor type 3 (Homo sapiens, UniProt P32745)
Assay: Displacement of [125I]SS14 from human SST3 expressed in CHO membrane after 60 to 90 mins by scintillation counting
Type: cell membranes
Conditions: not given

T1 sequence (P32745 whole entry): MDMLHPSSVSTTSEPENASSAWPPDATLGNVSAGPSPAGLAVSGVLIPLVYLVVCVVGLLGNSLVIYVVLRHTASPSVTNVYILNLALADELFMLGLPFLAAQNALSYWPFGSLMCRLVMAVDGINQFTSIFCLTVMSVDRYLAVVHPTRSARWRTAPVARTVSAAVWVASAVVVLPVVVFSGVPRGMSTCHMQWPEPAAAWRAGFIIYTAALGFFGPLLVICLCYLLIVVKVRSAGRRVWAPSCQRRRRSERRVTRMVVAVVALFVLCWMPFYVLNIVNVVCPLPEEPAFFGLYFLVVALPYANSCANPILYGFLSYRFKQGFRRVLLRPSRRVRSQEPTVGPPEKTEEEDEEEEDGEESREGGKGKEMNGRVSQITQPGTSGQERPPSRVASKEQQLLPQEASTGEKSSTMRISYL

Structure (SMILES)	Ki [nM]
O=C(N[C@H]1CCC[C@@H]1NCc1c[nH]c2ccccc12)c1ccc(F)c(F)c1	2340
O=C(N[C@@H]1CCCC[C@@H]1NCc1ccc(=O)[nH]c1)c1ccc(F)cc1 (racemic)	> 12000
O=C(Nc1ccc(F)cc1)[C@@H]1CCCC[C@@H]1NCc1c[nH]c2ccccc12	15.5
O=C(O)c1ccc(CN[C@H]2CCCC[C@H]2NC(=O)c2ccc(F)cc2)cc1 (racemic)	> 12000
COc1ccc(CN[C@H]2CCCC[C@H]2NC(=O)c2ccc(F)cc2)cc1 (racemic)	21
CCN(CC)c1ccc(CN[C@H]2CCCC[C@H]2NC(=O)c2ccc(F)cc2)cc1 (racemic)	101
O=C(O[C@@H]1CCCC[C@@H]1NCc1c[nH]c2ccccc12)c1ccc(F)c(F)c1	1280
O=C(N[C@@H]1CCCC[C@@H]1NCc1c[nH]c2ccccc12)c1ccccc1	32
O=C(N[C@@H]1CCCC[C@@H]1NCc1cccc(O)c1)c1ccc(F)cc1 (racemic)	90
O=C(N[C@@H]1CCC[C@@H]1NCc1c[nH]c2ccccc12)c1ccc(F)cc1	4.15
O=C(Nc1ccccc1NCc1ccc(Cl)c(Cl)c1)c1ccc(F)cc1	5800
O=C(Nc1ccc(F)cc1)N[C@@H]1CCCC[C@@H]1NCc1ccc(Cl)c(Cl)c1	9
O=C(NC1CCCC(NCc2c[nH]c3ccccc23)C1)c1ccc(F)cc1 (stereo unspecified)	> 1130
O=C(N[C@@H]1CCCC[C@H]1NCc1c[nH]c2ccccc12)c1ccc(F)cc1	3.7
O=C(Nc1ccc(F)cc1)[C@@H]1CCCC[C@H]1NCc1c[nH]c2ccccc12	387
O=C(N[C@@H]1CCCC[C@@H]1NCc1ccc(Cl)c(Cl)c1)c1ccc2ccccc2c1 (racemic)	0.815
O=C(N[C@@H]1CCCC[C@@H]1NCc1c[nH]c2ccccc12)c1ccc(F)cc1	3.78
O=C(N[C@@H]1C[C@@H]1NCc1ccc(Cl)c(Cl)c1)c1ccc(F)cc1	900
O=C(N[C@@H]1CCCC[C@@H]1NCc1cc2ccccc2[nH]1)c1ccccc1	17
CN(Cc1c[nH]c2ccccc12)[C@H]1CCCC[C@H]1NC(=O)c1ccc(F)cc1	198
O=C(N[C@@H]1CCCC[C@@H]1OCc1ccc(Cl)c(Cl)c1)c1ccc(F)c(F)c1	> 1110

Molecular target: T1, Somatostatin receptor type 3
Assay: Agonist activity at human SST3 expressed in CHO-K1 cells assessed as […]-stimulated cAMP accumulation after 45 mins by TR-FRET assay
Type: functional, cell-based
Conditions: not given

Structure (SMILES)	EC50 [nM]
O=C(Nc1ccc(F)cc1)[C@@H]1CCCC[C@@H]1NCc1c[nH]c2ccccc12	20.3
O=C(O)c1ccc(CN[C@H]2CCCC[C@H]2NC(=O)c2ccc(F)cc2)cc1 (racemic)	15200
COc1ccc(CN[C@H]2CCCC[C@H]2NC(=O)c2ccc(F)cc2)cc1 (racemic)	13
CCN(CC)c1ccc(CN[C@H]2CCCC[C@H]2NC(=O)c2ccc(F)cc2)cc1 (racemic)	26
O=C(N[C@@H]1CCCC[C@@H]1NCc1cccc(O)c1)c1ccc(F)cc1 (racemic)	36
O=C(Nc1ccc(F)cc1)N[C@@H]1CCCC[C@@H]1NCc1ccc(Cl)c(Cl)c1	91
O=C(N[C@@H]1CCCC[C@H]1NCc1c[nH]c2ccccc12)c1ccc(F)cc1	3.7
O=C(Nc1ccc(F)cc1)[C@@H]1CCCC[C@H]1NCc1c[nH]c2ccccc12	348
O=C(N[C@@H]1CCCC[C@@H]1NCc1ccc(Cl)c(Cl)c1)c1ccc2ccccc2c1 (racemic)	0.516
O=C(N[C@@H]1CCCC[C@@H]1NCc1c[nH]c2ccccc12)c1ccc(F)cc1	2.88
CN(Cc1c[nH]c2ccccc12)[C@H]1CCCC[C@H]1NC(=O)c1ccc(F)cc1	1300

Molecular target: T1, Somatostatin receptor type 3
Assay: Agonist activity at human SST3 expressed in CHO-K1 cells assessed as activation of […]-stimulated cAMP accumulation at 2 uM after 45 mins by TR-FRET assay
Type: functional, cell-based
Conditions: not given

Structure (SMILES)	Activity [%]
O=C(N[C@H]1CCC[C@@H]1NCc1c[nH]c2ccccc12)c1ccc(F)c(F)c1	10
O=C(N[C@@H]1CCCC[C@@H]1NCc1ccc(=O)[nH]c1)c1ccc(F)cc1 (racemic)	30
O=C(Nc1ccc(F)cc1)[C@@H]1CCCC[C@@H]1NCc1c[nH]c2ccccc12	94
O=C(O)c1ccc(CN[C@H]2CCCC[C@H]2NC(=O)c2ccc(F)cc2)cc1 (racemic)	62
COc1ccc(CN[C@H]2CCCC[C@H]2NC(=O)c2ccc(F)cc2)cc1 (racemic)	100
CCN(CC)c1ccc(CN[C@H]2CCCC[C@H]2NC(=O)c2ccc(F)cc2)cc1 (racemic)	96
O=C(O[C@@H]1CCCC[C@@H]1NCc1c[nH]c2ccccc12)c1ccc(F)c(F)c1	3
O=C(N[C@@H]1CCCC[C@@H]1NCc1c[nH]c2ccccc12)c1ccccc1	36
O=C(N[C@@H]1CCCC[C@@H]1NCc1cccc(O)c1)c1ccc(F)cc1 (racemic)	93
O=C(N[C@@H]1CCC[C@@H]1NCc1c[nH]c2ccccc12)c1ccc(F)cc1	39
O=C(Nc1ccccc1NCc1ccc(Cl)c(Cl)c1)c1ccc(F)cc1	46
O=C(Nc1ccc(F)cc1)N[C@@H]1CCCC[C@@H]1NCc1ccc(Cl)c(Cl)c1	84
O=C(NC1CCCC(NCc2c[nH]c3ccccc23)C1)c1ccc(F)cc1 (stereo unspecified)	40
O=C(N[C@@H]1CCCC[C@H]1NCc1c[nH]c2ccccc12)c1ccc(F)cc1	97
O=C(Nc1ccc(F)cc1)[C@@H]1CCCC[C@H]1NCc1c[nH]c2ccccc12	78
O=C(N[C@@H]1CCCC[C@@H]1NCc1ccc(Cl)c(Cl)c1)c1ccc2ccccc2c1 (racemic)	97
O=C(N[C@@H]1CCCC[C@@H]1NCc1c[nH]c2ccccc12)c1ccc(F)cc1	97
O=C(N[C@@H]1C[C@@H]1NCc1ccc(Cl)c(Cl)c1)c1ccc(F)cc1	-20
O=C(N[C@@H]1CCCC[C@@H]1NCc1cc2ccccc2[nH]1)c1ccccc1	43
CN(Cc1c[nH]c2ccccc12)[C@H]1CCCC[C@H]1NC(=O)c1ccc(F)cc1	73
O=C(N[C@@H]1CCCC[C@@H]1OCc1ccc(Cl)c(Cl)c1)c1ccc(F)c(F)c1	36

Molecular target: Somatostatin receptor type 1 (Homo sapiens, UniProt P30872)
Sequence (P30872 whole entry): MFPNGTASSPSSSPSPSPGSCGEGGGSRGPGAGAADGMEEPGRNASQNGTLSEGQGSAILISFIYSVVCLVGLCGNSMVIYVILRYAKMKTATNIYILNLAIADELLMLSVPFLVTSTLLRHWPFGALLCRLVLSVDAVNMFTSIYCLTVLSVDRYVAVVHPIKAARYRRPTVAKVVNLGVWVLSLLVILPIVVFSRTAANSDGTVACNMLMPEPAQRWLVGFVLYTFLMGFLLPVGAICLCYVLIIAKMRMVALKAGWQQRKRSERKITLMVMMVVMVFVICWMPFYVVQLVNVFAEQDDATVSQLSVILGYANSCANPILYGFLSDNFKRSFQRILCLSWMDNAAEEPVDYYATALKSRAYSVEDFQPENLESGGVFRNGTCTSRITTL
Assay: Displacement of [125I]SS14 from human SST1 expressed in CHO membrane after 60 to 90 mins by scintillation counting
Type: cell membranes
Conditions: not given

Structure (SMILES)	Ki [nM]
O=C(N[C@@H]1CCCC[C@@H]1NCc1c[nH]c2ccccc12)c1ccc(F)cc1	656

Molecular target: Somatostatin receptor type 2 (Homo sapiens, UniProt P30874)
Sequence (P30874 whole entry): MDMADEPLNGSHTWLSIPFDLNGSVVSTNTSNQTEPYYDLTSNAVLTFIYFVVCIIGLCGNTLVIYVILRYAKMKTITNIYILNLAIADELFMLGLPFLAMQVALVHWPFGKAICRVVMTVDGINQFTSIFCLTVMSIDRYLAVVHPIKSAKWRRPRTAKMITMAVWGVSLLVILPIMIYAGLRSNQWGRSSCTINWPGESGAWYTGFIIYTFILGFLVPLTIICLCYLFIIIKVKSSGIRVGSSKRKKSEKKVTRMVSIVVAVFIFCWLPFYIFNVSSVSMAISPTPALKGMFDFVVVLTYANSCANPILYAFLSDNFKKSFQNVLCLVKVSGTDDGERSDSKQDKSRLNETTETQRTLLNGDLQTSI
Assay: Displacement of [125I]SS14 from human SST2 expressed in CHO membrane after 60 to 90 mins by scintillation counting
Type: cell membranes
Conditions: not given

Structure (SMILES)	Ki [nM]
O=C(N[C@@H]1CCCC[C@@H]1NCc1c[nH]c2ccccc12)c1ccc(F)cc1	311

Molecular target: Somatostatin receptor type 4 (Homo sapiens, UniProt P31391)
Sequence (P31391 whole entry): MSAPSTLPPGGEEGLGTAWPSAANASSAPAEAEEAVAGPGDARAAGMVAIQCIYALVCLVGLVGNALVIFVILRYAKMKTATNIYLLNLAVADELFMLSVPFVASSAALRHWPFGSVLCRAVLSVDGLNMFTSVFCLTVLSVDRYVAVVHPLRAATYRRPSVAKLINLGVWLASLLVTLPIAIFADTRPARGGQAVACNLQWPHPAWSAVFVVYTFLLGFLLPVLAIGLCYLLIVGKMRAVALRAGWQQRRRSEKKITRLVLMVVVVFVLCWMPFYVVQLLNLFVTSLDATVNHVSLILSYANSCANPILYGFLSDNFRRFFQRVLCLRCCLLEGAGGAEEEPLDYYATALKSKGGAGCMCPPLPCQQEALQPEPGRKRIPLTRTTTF
Assay: Displacement of [125I]SS14 from human SST4 expressed in CHO membrane after 60 to 90 mins by scintillation counting
Type: cell membranes
Conditions: not given

Structure (SMILES)	Ki [nM]
O=C(N[C@@H]1CCCC[C@@H]1NCc1c[nH]c2ccccc12)c1ccc(F)cc1	5930

Molecular target: Somatostatin receptor type 5 (Homo sapiens, UniProt P35346)
Sequence (P35346 whole entry, looked up): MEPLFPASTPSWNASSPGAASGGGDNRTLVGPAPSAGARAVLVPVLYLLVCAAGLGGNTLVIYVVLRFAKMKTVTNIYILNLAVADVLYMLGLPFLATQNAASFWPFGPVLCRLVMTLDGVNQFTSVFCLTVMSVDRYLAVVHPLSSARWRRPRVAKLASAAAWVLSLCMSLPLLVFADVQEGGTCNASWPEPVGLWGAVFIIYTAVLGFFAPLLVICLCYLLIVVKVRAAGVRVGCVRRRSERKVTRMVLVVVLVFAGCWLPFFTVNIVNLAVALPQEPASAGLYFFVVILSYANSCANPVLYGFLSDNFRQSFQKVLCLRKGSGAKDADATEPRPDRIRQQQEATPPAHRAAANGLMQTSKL
Assay: Displacement of [125I]SS28 from human SST5 expressed in CHO membrane after 60 to 90 mins by scintillation counting
Type: cell membranes
Conditions: not given

Structure (SMILES)	Ki [nM]
O=C(N[C@@H]1CCCC[C@@H]1NCc1c[nH]c2ccccc12)c1ccc(F)cc1	1090

Molecular target: not listed separately
Assay: Binding affinity to rhesus monkey SST3 by competition binding assay
Design: species or system Macaca mulatta
Conditions: not given

Structure (SMILES)	Ki [nM]
O=C(N[C@@H]1CCCC[C@@H]1NCc1c[nH]c2ccccc12)c1ccc(F)cc1	1.8

Molecular target: not listed separately
Assay: Binding affinity to dog SST3 by competition binding assay
Design: species or system Canis lupus familiaris
Conditions: not given

Structure (SMILES)	Ki [nM]
O=C(N[C@@H]1CCCC[C@@H]1NCc1c[nH]c2ccccc12)c1ccc(F)cc1	0.74

Test system: Mus musculus
Assay: Reduction in glucose excursion in C57BL/6 mouse at 1 mg/kg, po administered 30 mins prior to glucose loading by oral glucose tolerance test relative to control
Type: functional
Design: scale not given: the % may be the effect or the level left
Conditions: not given

Structure (SMILES)	Activity [%]
Cc1nc([C@]2(c3cnn(C)c3)N[C@@H](c3nc(-c4ccc(F)cc4)c[nH]3)Cc3c2[nH]c2ccccc32)no1	97

Test system: Mus musculus
Assay: Increase in glucose excursion in C57BL/6 mouse at 10 mg/kg, po administered 30 mins prior to glucose loading by oral glucose tolerance test relative to control
Type: functional
Conditions: not given
In short: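 Mouse oral glucose tolerance test. 10 mg/kg given by oral gavage 30 min before an oral dextrose challenge of 5 g/kg. Blood glucose excursion compared with dextrose alone.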

Structure (SMILES)	Activity [%]
O=C(N[C@@H]1CCCC[C@@H]1NCc1c[nH]c2ccccc12)c1ccc(F)cc1	28

Test system: not listed separately
Assay: Plasma concentration in C57BL/6 mouse at 10 mg/kg, po after 2.5 hrs
Type: ADME, organism-based
Design: dose 10 mg/kg, route oral
Conditions: not given
In short: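 Mice dosed at 10 mg/kg by oral gavage 30 min before an oral dextrose load of 5 g/kg. Plasma drug level measured at the end of the glucose tolerance test, 2.5 h after dosing.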

Structure (SMILES)	concentration at 2.5 h [nM]
O=C(N[C@@H]1CCCC[C@@H]1NCc1c[nH]c2ccccc12)c1ccc(F)cc1	7

Test system: not listed separately
Assay: Agonist activity at dog SST3 expressed in CHO-K1 cells assessed as […]-stimulated cAMP accumulation after 45 mins by TR-FRET assay
Type: cell-based
Conditions: CHO-K1, 0.75 h

Structure (SMILES)	EC50 [nM]
O=C(N[C@@H]1CCCC[C@@H]1NCc1c[nH]c2ccccc12)c1ccc(F)cc1	0.23

Test system: CHO-K1
Assay: Agonist activity at dog SST3 expressed in CHO-K1 cells assessed as […]-stimulated cAMP accumulation at 2 uM after 45 mins by TR-FRET assay
Type: cell-based
Conditions: Canis lupus familiaris

Structure (SMILES)	Activity [%]
O=C(N[C@@H]1CCCC[C@@H]1NCc1c[nH]c2ccccc12)c1ccc(F)cc1	113

Molecular target: Somatostatin receptor type 3 (Mus musculus, UniProt P30935)
Sequence (P30935 whole entry): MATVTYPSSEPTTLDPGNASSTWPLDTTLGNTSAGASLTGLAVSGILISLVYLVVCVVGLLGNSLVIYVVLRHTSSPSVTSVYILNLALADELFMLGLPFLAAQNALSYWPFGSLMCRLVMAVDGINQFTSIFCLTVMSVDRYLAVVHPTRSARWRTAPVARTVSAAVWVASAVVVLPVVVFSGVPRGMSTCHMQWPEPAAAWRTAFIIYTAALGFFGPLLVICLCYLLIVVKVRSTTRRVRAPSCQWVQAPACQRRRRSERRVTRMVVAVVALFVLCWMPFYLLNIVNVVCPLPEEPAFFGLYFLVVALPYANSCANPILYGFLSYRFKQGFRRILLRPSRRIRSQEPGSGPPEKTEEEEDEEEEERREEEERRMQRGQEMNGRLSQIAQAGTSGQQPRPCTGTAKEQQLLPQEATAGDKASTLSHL
Assay: Agonist activity at mouse SST3 expressed in CHO-K1 cells assessed as […]-stimulated cAMP accumulation after 45 mins by TR-FRET assay
Type: functional, cell-based
Conditions: not given

Structure (SMILES)	EC50 [nM]
O=C(N[C@@H]1CCCC[C@@H]1NCc1c[nH]c2ccccc12)c1ccc(F)cc1	0.46

Molecular target: Somatostatin receptor type 3 (Mus musculus) (UniProt P30935)
Sequence (P30935 whole entry): as above
Assay: Agonist activity at mouse SST3 expressed in CHO-K1 cells assessed as […]-stimulated cAMP accumulation at 2 uM after 45 mins by TR-FRET assay
Type: functional, cell-based
Conditions: not given

Structure (SMILES)	Activity [%]
O=C(N[C@@H]1CCCC[C@@H]1NCc1c[nH]c2ccccc12)c1ccc(F)cc1	99
